Our source for the ED50, Control and Ki values is ChEMBL document CHEMBL1125228, “A 3-D model for 5-HT1A-receptor agonists based on stereoselective methyl-substituted and conformationally restricted analogues of 8-hydroxy-2-(dipropylamino)tetralin” (J Med Chem, 1991).

The target in assay [1] is Serotonin (5-HT) receptor (Rattus norvegicus) (UniProt P35563+P35365+P32305+P31388+Q9JJ16+P28564+P30994+Q62758+P08909+P14842+P30940+P35364+P19327+P28565). Briefly: Dose corresponding to half-maximal decrease of 5-HTP formation in the limbic and striatal parts of rat brain. Format: functional, tissue-based.
Assay [2] has as its target T1, Dopamine receptor (Rattus norvegicus) (UniProt P25115+P19020+P30729+P18901+P61169). Briefly: In vivo accumulation of DOPA in hemisphere of rat brain at a dose of 53 umol/kg. It is filed as functional, organism-based. In outline:
(§1)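 Rats, reserpine-pretreated (5 mg/kg, i.e. 9 μmol/kg sc, 6 h before) or nonpretreated, given test hydrochloride sc in the neck (injection volume 5 mL/kg). Decarboxylase inhibitor NSD 1015 (100 mg/kg ip or 60 mg/kg sc) given 30 min later; decapitation after another 30 min. Brain dissected on ice into striatum, limbic system, hemispheres, brain stem. Homogenized in 0.1 M perchloric acid with α-methyl-DOPA internal standard; DOPA measured by ion-pair reversed-phase HPLC with electrochemical detection.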

Assay [3] deals with T2, 5-hydroxytryptamine receptor 1A (Rattus norvegicus, UniProt P19327).
T2 sequence (P19327 whole entry): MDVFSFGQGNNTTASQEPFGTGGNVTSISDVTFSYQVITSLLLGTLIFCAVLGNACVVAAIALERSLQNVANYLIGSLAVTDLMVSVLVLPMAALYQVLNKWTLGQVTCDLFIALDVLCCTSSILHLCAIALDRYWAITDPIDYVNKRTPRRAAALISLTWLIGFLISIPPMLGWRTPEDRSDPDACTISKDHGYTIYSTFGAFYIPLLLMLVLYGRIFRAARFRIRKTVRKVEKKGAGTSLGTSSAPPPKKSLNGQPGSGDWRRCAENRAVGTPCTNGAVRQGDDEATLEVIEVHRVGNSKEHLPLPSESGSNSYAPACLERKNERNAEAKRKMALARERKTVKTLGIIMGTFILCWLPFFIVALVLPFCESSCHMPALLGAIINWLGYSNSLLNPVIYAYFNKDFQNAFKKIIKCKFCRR
The experiment in a line: Binding affinity at 5-hydroxytryptamine 1A receptor by the displacement of [3H]8-OH-DPAT in rat brain. Format: tissue-based. The gist of the method:
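Rat brain membranes washed in 50 mM Tris-HCl pH 7.4, with a 37 °C 10 min incubation to remove endogenous 5-HT, used at 10 mg wet tissue/mL. Incubated 15 min at 37 °C with 1 nM [3H]-8-OH-DPAT, 3 mM CaCl2 and pargyline. Filtered and counted; 10 µM 5-HT defined nonspecific binding. IC50 from four-parameter logistic fit, converted to Ki by Cheng-Prusoff; mean ± SEM of N experiments.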
A general note: Displacement assays read how much labelled ligand stays bound in the presence of the test substance.

Assay [4] concerns Rattus norvegicus. The experiment in a line: In vivo accumulation of 5-HTP in brain stem of rat brain at a dose of 53 umol/kg. It is filed as functional. In outline: (§2)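 Hydrochlorides given sc in the neck (5 mL/kg) to rats, either untreated or reserpine-pretreated (5 mg/kg sc, 6 h before). Decarboxylase inhibitor NSD 1015 (100 mg/kg ip or 60 mg/kg sc) given 30 min later; rats decapitated after another 30 min. Striatum, limbic system, hemispheres and brain stem dissected on ice and homogenized in 0.1 M perchloric acid with α-methyl-DOPA internal standard. DOPA, DA, 5-HTP and 5-HT measured by ion-pair reversed-phase HPLC with electrochemical detection.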

For assay [5], the system named is Rattus norvegicus. Briefly: In vivo accumulation of 5-HTP in striatum of rat brain at a dose of 53 umol/kg. It is filed as functional. In outline:
as §2

Assay [6] deals with Rattus norvegicus. Briefly: In vivo accumulation of 5-HT in striatum of rat brain at a dose of 53 umol/kg. It is filed as functional. In outline:
as §2

In assay [7] the test system is Rattus norvegicus. Briefly: In vivo accumulation of 5-HTP in hemisphere of rat brain at a dose of 53 umol/kg. Format: functional. In outline: as §2
Assay [8] relates to Rattus norvegicus. The experiment in a line: In vivo accumulation of DA in striatum of rat brain at a dose of 53 umol/kg. Format: functional. In outline: as §2
Assay [9] deals with Rattus norvegicus. Briefly: In vivo accumulation of DOPA in striatum of rat brain at a dose of 53 umol/kg. Format: functional. The gist of the method: as §1
The subject of assay [10] is Rattus norvegicus. The experiment in a line: In vivo accumulation of 5-HTP in limbic of rat brain at a dose of 53 umol/kg. It is filed as functional. The gist of the method:
as §2

The subject of assay [11] is Rattus norvegicus. The experiment in a line: In vivo accumulation of DOPA in brain stem of rat brain at a dose of 53 umol/kg. It is filed as functional. The gist of the method: as §2
For assay [12], the system named is Rattus norvegicus. Briefly: In vivo accumulation of 5-HT in limbic of rat brain at a dose of 53 umol/kg. It is filed as functional. In outline:
as §2

Assay [13] concerns Rattus norvegicus. The experiment in a line: In vivo accumulation of DA in striatum of rat brain at a dose of 63 umol/kg. It is filed as functional. The gist of the method:
as §2

The test system of assay [14] is Rattus norvegicus. The experiment in a line: In vivo accumulation of DOPA in brain stem of rat brain at a dose of 63 umol/kg. Format: functional. In outline:
as §2

Assay [15] has as its system Rattus norvegicus. The experiment in a line: In vivo accumulation of 5-HT in striatum of rat brain at a dose of 63 umol/kg. Format: functional. In outline:
as §2

Assay [16] deals with Rattus norvegicus. Briefly: In vivo accumulation of 5-HTP in hemisphere of rat brain at a dose of 63 umol/kg. It is filed as functional. In outline: as §2
In assay [17] the test system is Rattus norvegicus. The experiment in a line: In vivo accumulation of DOPA in striatum of rat brain at a dose of 63 umol/kg. It is filed as functional. In outline:
as §1

For assay [18], the system named is Rattus norvegicus. The experiment in a line: In vivo accumulation of 5-HTP in brain stem of rat brain at a dose of 63 umol/kg. Format: functional. The gist of the method:
as §2

Assay [19] concerns Rattus norvegicus. Briefly: In vivo accumulation of 5-HTP in limbic of rat brain at a dose of 63 umol/kg. It is filed as functional. The gist of the method:
as §2

The test system of assay [20] is Rattus norvegicus. The experiment in a line: In vivo accumulation of 5-HT in limbic of rat brain at a dose of 63 umol/kg. Format: functional. In outline:
as §2

Assay [21] has as its target T1, Dopamine receptor (Rattus norvegicus). Briefly: In vivo accumulation of DOPA in limbic of rat brain at a dose of 63 umol/kg. Format: functional, organism-based. In outline: as §1
The test system of assay [22] is Rattus norvegicus. The experiment in a line: In vivo accumulation of 5-HTP in striatum of rat brain at a dose of 63 umol/kg. Format: functional. In outline: as §2
The subject of assay [23] is Rattus norvegicus. The experiment in a line: In vivo accumulation of DOPA in hemisphere of rat brain at a dose of 63 umol/kg. Format: functional. The gist of the method: as §1

“And” between values parts separate entries of the source, which are not always exact repeats. Equal entries are not always repeated.

By ED50 is commonly meant the dose that gives a 50% effect, or the effect in half of the subjects. Low readings indicate greater potency, high ones weaker potency. Broadly, the Ki is the equilibrium dissociation constant of an inhibitor or competing ligand from its target. Lower therefore signals tighter binding.

In assay [1], `CCCN(CCC)[C@@H]1C[C@@H]1c1cccc(O)c1` had an ED50 of more than 0.05 mg/kg.
`CCCN1CCC[C@@H]2c3c(O)cccc3CC[C@H]21` [listing 1 of 2 here] gave an ED50 in assay [1] of 0.0005 mg/kg. Besides, in assay [2], the Control turned out to be 117%.
`CCCN(CCC)[C@H]1Cc2c(O)cccc2C[C@H]1C` [listing 1 of 2 here]: affinity in [3] was put at a Ki of 2020 nM.
Regarding `CCCN1CCC[C@@H]2Cc3cccc(O)c3C[C@H]21`, in assay [1], the ED50 was more than 0.05 mg/kg. Also, the Control in assay [2] stood at 97.5%.
`CCCN1CCC[C@@H]2c3c(O)cccc3CC[C@H]21` [listing 2 of 2 here] returned a Ki in assay [3] of 32.3 nM. This lies in the double-digit nanomolar range.
For `CCCN1CCC[C@H]2Cc3cccc(O)c3C[C@@H]21` [listing 1 of 2 here], the Control in assay [4] was determined as 112.4%; in [5], 124.8%; in [6], 116.9%; in assay [7], 113%; in assay [8], 95.4%; in assay [9], 91.4%. Besides, the Control is recorded as 102.3% in assay [10], 117.7% in [11] and 95.1% in [12].
In the case of `Oc1cccc2c1C[C@@H]1NCCC[C@@H]1C2`, the Control in assay [13] was found to be 92.6%; in assay [14], 97.7%; in assay [15] it was 105%; in assay [16], 59.7%; in assay [17], 88%; in assay [18], 101.7%. Further, the Control in assay [19] is 88.6%; in assay [20] it was 92.5%; in assay [21] it was 75.3% and 73.5%; in assay [22], 102.7%; in assay [23], 70.4%.
In the case of `CCCN(CCC)[C@H]1Cc2c(O)cccc2C[C@@H]1C`, the ED50 in [1] amounted to 0.005 mg/kg.
Take `CCCN(CCC)[C@H]1CCc2cccc(O)c2[C@H]1C`: affinity in assay [3] was put at a Ki of 2920 nM. In assay [1], this compound showed an ED50 of more than 0.05 mg/kg.
As for `CCCN(CCC)[C@H]1Cc2c(O)cccc2C[C@H]1C` [listing 2 of 2 here], the ED50 in assay [1] was more than 0.05 mg/kg.
Consider `CCCN(CCC)[C@@H]1Cc2c(O)cccc2C[C@H]1C`, for which affinity in assay [3] was put at a Ki of 1390 nM. Moreover, the ED50 in assay [1] was more than 0.043 mg/kg.
In assay [3], `CCCN1CCC[C@H]2Cc3cccc(O)c3C[C@@H]21` [listing 2 of 2 here] registered a Ki of more than 10000 nM.
Consider `CCCN1CCC[C@H]2Cc3cccc(O)c3C[C@H]21`, for which the Ki in [3] was 151 nM.
`CCCN1CCC[C@H]2c3c(O)cccc3CC[C@@H]21` came in with an ED50 in assay [1] of 0.0005 mg/kg. In addition, in [2], the Control stood at 140%.
`CCCN1CCC[C@@H]2Cc3cccc(O)c3C[C@@H]21`: the Control in [4] is on record as 87.6%; in [5], 76.1%; in assay [6], 118.7%; in assay [7] it was 77.9%; in assay [8], 105.3%; in assay [9], 68.3%. Moreover, the Control is on record as 80.6% in assay [10], 82.3% in assay [11] and 107.5% in assay [12].
In assay [3], `CCCN(CCC)[C@@H]1CCc2cccc(O)c2[C@H]1C` (racemic) registered a Ki of 1040 nM. Also, the ED50 in assay [1] was more than 0.05 mg/kg.
Regarding `CCCN(CCC)[C@@H]1C[C@@H]1c1ccccc1O`, it took a dose of 0.04 mg/kg to reach the 50% effect level in assay [1] (ED50).
